Measured values as given in ChEMBL document CHEMBL1140436, “Synthesis, biological activity, and preliminary pharmacokinetic evaluation of analogues of a phosphosulfomannan angiogenesis inhibitor (PI-88)” (J Med Chem, 2005).
pIC50, pKd: −log10 of the molar value.

Experiments:
[1] = target: Fibroblast growth factor 2 (Homo sapiens, UniProt P09038); test: Binding affinity for FGF2 by BIAcore solution affinity assay
In short: (§1)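 Surface plasmon resonance solution affinity assay: growth factor preequilibrated with ligand in solution, then injected; specific binding after background subtraction converted to free protein concentration under mass-transport conditions. Kd derived assuming 1:1 stoichiometry; duplicates averaged where measured.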

[2] = target: T1, Vascular endothelial growth factor A, long form (Homo sapiens, UniProt P15692); test: Binding affinity for VEGF by BIAcore solution affinity assay; in short: as §1
T1 sequence (P15692 whole entry): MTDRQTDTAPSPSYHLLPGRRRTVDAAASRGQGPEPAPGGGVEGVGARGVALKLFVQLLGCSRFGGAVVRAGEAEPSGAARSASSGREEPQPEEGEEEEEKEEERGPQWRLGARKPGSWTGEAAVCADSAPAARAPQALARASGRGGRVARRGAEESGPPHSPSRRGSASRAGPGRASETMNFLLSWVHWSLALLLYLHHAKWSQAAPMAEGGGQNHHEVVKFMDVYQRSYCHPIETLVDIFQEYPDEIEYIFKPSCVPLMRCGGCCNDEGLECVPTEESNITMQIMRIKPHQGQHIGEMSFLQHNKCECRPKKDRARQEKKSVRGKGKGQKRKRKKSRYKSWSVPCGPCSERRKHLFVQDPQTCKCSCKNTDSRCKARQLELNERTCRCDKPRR

[3] = target: Fibroblast growth factor 1 (Homo sapiens, UniProt P05230); test: Binding affinity for FGF1 by BIAcore solution affinity assay; in short: as §1
Heparanase = target: T2, Heparanase (Homo sapiens, UniProt Q9Y251); test: Inhibitory activity against human platelet heparanase by Microcon ultrafiltration assay
T2 sequence (Q9Y251 whole entry): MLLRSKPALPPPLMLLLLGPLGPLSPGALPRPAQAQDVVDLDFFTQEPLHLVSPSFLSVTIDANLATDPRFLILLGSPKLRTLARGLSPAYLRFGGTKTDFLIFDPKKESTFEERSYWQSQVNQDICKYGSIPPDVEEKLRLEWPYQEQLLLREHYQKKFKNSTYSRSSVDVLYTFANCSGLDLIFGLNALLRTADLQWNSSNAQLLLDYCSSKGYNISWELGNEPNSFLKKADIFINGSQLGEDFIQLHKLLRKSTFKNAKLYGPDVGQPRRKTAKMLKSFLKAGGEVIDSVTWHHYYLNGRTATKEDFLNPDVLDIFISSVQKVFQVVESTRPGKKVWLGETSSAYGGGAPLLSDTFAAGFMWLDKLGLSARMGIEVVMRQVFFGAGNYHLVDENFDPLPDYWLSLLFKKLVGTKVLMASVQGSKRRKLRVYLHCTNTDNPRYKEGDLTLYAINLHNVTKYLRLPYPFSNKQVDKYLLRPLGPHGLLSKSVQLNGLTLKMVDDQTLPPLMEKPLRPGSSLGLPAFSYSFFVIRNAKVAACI
In short: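 Platelet-derived heparanase (100 ng) in 40 mM acetate pH 5.0, 0.1 mg/mL BSA with inhibitor, preequilibrated 10 min at 22 °C. Started with 5 μM [3H]HS, 4 h at 22 °C. Cleaved fragments separated by 10 kDa ultrafiltration and counted; activity = 4 h minus time-0 filtrate, compared with inhibitor-free control. IC50.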

Human alphaherpesvirus 1 [4] = test: Inhibition of cell to cell spread of HSV1; assay type: functional, organism-based, Human herpesvirus 1 strain KOS; settings: Human alphaherpesvirus 1, KOS321
In short: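 African green monkey kidney monolayers infected with HSV-1 KOS321, then 5-fold compound dilutions (0.032–20 μM) in serum-free overlay for 3 days at 37 °C. Area of 20 plaques measured from images, expressed relative to mock-treated cells. IC50 derived.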

Human alphaherpesvirus 1 [5] = test: Inhibition of HSV1 infection; assay type: functional, organism-based, Human herpesvirus 1 strain KOS; settings: Human alphaherpesvirus 1, KOS321
Rattus norvegicus = test: Plasma concentration in male Sprague-Dawley rat administered with 2.5 mg/kg, iv; assay type: ADME, organism-based; parameters: dose 2.5 mg/kg, route intravenous; settings: in vivo
In short: (§2)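 Plasma sampled predose to 48 h, counted in triplicate by liquid scintillation, no decay correction; <3× background excluded. Apparent parameters from notionally linear log-concentration phase; mean ± SD, n = 4.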

[6] = Area under curve (0-12h) male Sprague-Dawley rat administered with 2.5 mg/kg, iv; assay type: ADME, organism-based; parameters: time < 12 hr, dose 2.5 mg/kg, route intravenous; settings: in vivo; in short: as §2
[7] = Half life in male Sprague-Dawley rat administered with 2.5 mg/kg, iv; assay type: ADME, organism-based; parameters: dose 2.5 mg/kg, route intravenous; settings: in vivo; in short: as §2
[8] = Volume of distribution in male Sprague-Dawley rat administered with 2.5 mg/kg, iv; assay type: ADME, organism-based; parameters: dose 2.5 mg/kg, route intravenous; settings: in vivo, read-out: Vdss; in short: as §2
[9] = Clearance in male Sprague-Dawley rat administered with 2.5 mg/kg, iv; assay type: ADME, organism-based; parameters: dose 2.5 mg/kg, route intravenous; settings: in vivo; in short: as §2

Fibroblast growth factor 2, sequence (P09038 143-288 limits assumed): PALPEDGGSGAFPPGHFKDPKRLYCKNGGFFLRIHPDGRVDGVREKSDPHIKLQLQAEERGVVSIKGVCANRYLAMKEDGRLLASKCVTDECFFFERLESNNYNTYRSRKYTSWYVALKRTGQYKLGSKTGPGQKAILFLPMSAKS
Fibroblast growth factor 1, sequence (P05230 whole entry): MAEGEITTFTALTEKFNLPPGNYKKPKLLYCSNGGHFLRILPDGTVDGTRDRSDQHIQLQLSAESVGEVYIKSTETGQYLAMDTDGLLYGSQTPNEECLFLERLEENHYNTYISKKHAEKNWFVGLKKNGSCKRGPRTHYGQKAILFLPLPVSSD

## CCCCCCCCO[C@H]1O[C@H](CO)[C@@H](O)[C@H](O)[C@@H]1O[C@H]1O[C@H](CO)[C@@H](O)[C@H](O[C@H]2O[C@H](CO)[C@@H](O)[C@H](O[C@H]3O[C@H](CO)[C@@H](O)[C@H](O[C@H]4O[C@H](CO)[C@@H](O)[C@H](O)[C@@H]4O)[C@@H]3O)[C@@H]2O)[C@@H]1O
[1]
  pKd: 7.17
[2]
  pKd: 8.77
[3]
  pKd: 9.84
Heparanase
  pIC50: 5.79
Human alphaherpesvirus 1 [4]
  pIC50: 6.40
Human alphaherpesvirus 1 [5]
  pIC50: 6.00
Rattus norvegicus
  Cp: 35600 ng/mL
[6]
  AUC(0-t) at 12 h: 29700 ng·h/mL
[7]
  half-life: 66 min
[8]
  Vd: 0.0229 L
[9]
  clearance: 1.39 mL/min/kg

## O=C(CCCC[C@@H]1SC[C@@H]2NC(=O)N[C@@H]21)NCCCCCC(=O)N[C@H]1O[C@H](CO)[C@@H](O)[C@H](O)[C@@H]1O[C@H]1O[C@H](CO)[C@@H](O)[C@H](O[C@H]2O[C@H](CO)[C@@H](O)[C@H](O[C@H]3O[C@H](CO)[C@@H](O)[C@H](O[C@H]4O[C@H](CO)[C@@H](O)[C@H](O)[C@@H]4O)[C@@H]3O)[C@@H]2O)[C@@H]1O
[1]
  pKd: 7.08
[2]
  pKd: 8.14
[3]
  pKd: 9.41
Heparanase
  pIC50: 5.73
Human alphaherpesvirus 1 [4]
  pIC50: 5.52
Human alphaherpesvirus 1 [5]
  pIC50: 5.70
Rattus norvegicus
  Cp: 14000 ng/mL
[6]
  AUC(0-t) at 12 h: 6500 ng·h/mL
[7]
  half-life: 47.4 min
[8]
  Vd: 0.0551 L
[9]
  clearance: 6.33 mL/min/kg

## O=C(COc1ccccc1)N[C@H]1O[C@H](CO)[C@@H](O)[C@H](O)[C@@H]1O[C@H]1O[C@H](CO)[C@@H](O)[C@H](O[C@H]2O[C@H](CO)[C@@H](O)[C@H](O[C@H]3O[C@H](CO)[C@@H](O)[C@H](O[C@H]4O[C@H](CO)[C@@H](O)[C@H](O)[C@@H]4O)[C@@H]3O)[C@@H]2O)[C@@H]1O
[1]
  pKd: 6.95
[2]
  pKd: 8.15
[3]
  pKd: 9.18
Heparanase
  pIC50: 5.69
Human alphaherpesvirus 1 [4]
  pIC50: 5.30
Human alphaherpesvirus 1 [5]
  pIC50: 5.15

## OC[C@H]1O[C@H](O[C@@H]2[C@H](O)[C@@H](O[C@@H]3[C@H](O)[C@@H](O[C@@H]4[C@H](O)[C@@H](O[C@@H]5[C@@H](OCc6ccccc6)O[C@H](CO)[C@@H](O)[C@@H]5O)O[C@H](CO)[C@H]4O)O[C@H](CO)[C@H]3O)O[C@H](CO)[C@H]2O)[C@@H](O)[C@@H](O)[C@@H]1O
[1]
  pKd: 7.07
[2]
  pKd: 8.77
[3]
  pKd: 9.92
Heparanase
  pIC50: 5.74
Human alphaherpesvirus 1 [4]
  pIC50: 6.00
Human alphaherpesvirus 1 [5]
  pIC50: 5.70
Rattus norvegicus
  Cp: 20500 ng/mL
[6]
  AUC(0-t) at 12 h: 12600 ng·h/mL
[7]
  half-life: 49.8 min
[8]
  Vd: 0.0384 L
[9]
  clearance: 3.32 mL/min/kg
